For 167 variants, yeast fitness results are on record in the RNAGym collection of RNA variant scans (doi:10.1126/science.aae0568).

B1: tRNA (parent)
chain: GUUCCGUUGGCGUAAUGGUAACGCGUCUCCCUCCUAAGGAGAAGACUGCGGGUUCGAGUCCCGUACGGAACG

Fewer inactive variants are shown than the library holds. A value given as a limit tells only on which side of the number the result lay.

In the data set the parent is B1. Kind of data set: yeast fitness relative to wild type (ratio to wild type); higher = fitter; tRNA-Arg(CCU), competitive growth, 37 C, YPD. The method in brief:
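Variants of the tRNA-Arg(CCU) gene were chemically synthesised with a 3% per-site mutation rate across 69 sites and placed at the native genomic locus in Saccharomyces cerevisiae. Six parallel replicates of the pooled strains were competed in YPD at 37°C for 24 hours, and gene amplicons from the start and end populations were read by 100-nucleotide paired-end sequencing. Darwinian fitness relative to wild type was derived from changes in genotype frequencies. Genotypes required ≥ 100 starting reads, and estimates < 0.5 were set to 0.5.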
In the case of U7C A15G G17A, the yeast fitness was at most 0.5.

As for C30A C31G U32A C60U, the yeast fitness is at most 0.5.

A36G A57G C62A: the yeast fitness turned out to be 0.549.

For C22U A42C, the yeast fitness was 0.808.

For G38C C62U A69U, the yeast fitness is 0.603.

With C4U U35C A36G G44C, the yeast fitness amounted to 0.708.

As to A15G A20G, the yeast fitness turned out to be 1.04.

On to A15G C22U A70C, for which the yeast fitness came to 0.594.

Consider A15C C33G, for which the yeast fitness worked out at 0.505.

In the case of C46A A70C, the yeast fitness was 1.02.

For the variant U13A A14U C22G A37G, the yeast fitness was 0.631.

As for C5U A20U C30U C46U U47G, the yeast fitness is at most 0.5.

In the case of U7A G50C, the yeast fitness worked out at 0.684.

Turning to C11U C22U C24U G41A A65C, the yeast fitness is at most 0.5.

As to A40G A42U, the yeast fitness was determined as 0.71.

Consider G10A G56A, for which the yeast fitness is 0.754.

Consider C22G U53G C55U, for which the yeast fitness was at most 0.5.

In the case of C4G C11G A20G A36U G63A A65U C66U, the yeast fitness was at most 0.5.

On to G10C U32A A43C C49A, for which the yeast fitness is at most 0.5.

For U16A G67C, the yeast fitness stood at 0.769.

Take U2G G48C: the yeast fitness was found to be 0.849.

In the case of A15C C34G C49G U54C C66G G68C, the yeast fitness is at most 0.5.

As for U8C C22A A36C G63C, the yeast fitness was at most 0.5.

On to A43U C55G, for which the yeast fitness was found to be 0.537.

Consider U2A U7C G25A A36U C60A C62G, for which the yeast fitness was 0.58.

Turning to C34G G50C, the yeast fitness was at most 0.5.

With C5U A42C C66U, the yeast fitness turned out to be 0.793.

Turning to C5G G39A C46U G67A, the yeast fitness was at most 0.5.

As for A45U C46U U47C U64C, the yeast fitness turned out to be 0.988.

Regarding C5U A21U C30G C62U, the yeast fitness amounted to 0.57.

For the variant G38C A40U G51A C60U G68A, the yeast fitness is at most 0.5.

On to A21C A37U G58A, for which the yeast fitness is at most 0.5.

For the variant U3A C27A A42G C46G, the yeast fitness was at most 0.5.

Regarding G23C A37G G44C A45C G50A C55G C66A, the yeast fitness was at most 0.5.

As to U2G C31U G48C C62A, the yeast fitness was at most 0.5.

For C30U C46A U54A A57G, the yeast fitness was determined as 0.52.

For C5U G10C C30A A36U A42C U64A C66G A69U, the yeast fitness was at most 0.5.

G41C C49U: the yeast fitness came out at 0.894.

In the case of C5U C11U C33G A43C, the yeast fitness was at most 0.5.

For A15G C61G A70C, the yeast fitness was 0.639.

For C4U U26A A37C A42C C49U G56A, the yeast fitness was at most 0.5.

In the case of U28C A40G A70C, the yeast fitness was 0.576.

Consider C4A U54C U59A, for which the yeast fitness was found to be 0.542.

On to U16A U28G C66U, for which the yeast fitness is at most 0.5.

For the variant A14C A15G G23C A57C, the yeast fitness is at most 0.5.

As to A14C C61A, the yeast fitness stood at 0.604.

As to U7A G10A A20C C29A U64C, the yeast fitness was at most 0.5.

With C27U A43C A69U, the yeast fitness was determined as 0.882.

Take A15C C27A U32G C60G: the yeast fitness is at most 0.5.

C4G C11U: the yeast fitness worked out at 0.967.

Turning to C11G U47A C62G C66G, the yeast fitness is at most 0.5.

In the case of G6A A42C G48A C62U, the yeast fitness is 0.698.

For C46G G56A, the yeast fitness stood at 1.03.

Take C46A G52C G63A A65U: the yeast fitness was at most 0.5.

Regarding G23A C27G C29U G56A, the yeast fitness was at most 0.5.

For C11U A14U A40G A42C A43G, the yeast fitness was at most 0.5.

C24G A43C C62U A65G: the yeast fitness was at most 0.5.

With C34A A45C G68A, the yeast fitness stood at 0.614.

As to C22U C31G C33A G38A U47A, the yeast fitness was at most 0.5.

In the case of A14G G18C C29G C34U A45C, the yeast fitness was at most 0.5.

As for A36G C60A A70G, the yeast fitness was at most 0.5.

Take C5U A45C U53G: the yeast fitness was 0.574.

Consider U19C C30U G56A A69C, for which the yeast fitness was at most 0.5.

As to U8G G17A A20C C22G C29G C34G, the yeast fitness was determined as 0.549.

Consider A14G G48A C61A G68U, for which the yeast fitness is at most 0.5.

As for A21G C27A G67C, the yeast fitness is at most 0.5.

Regarding G6A G12C U16A A21C, the yeast fitness is at most 0.5.

In the case of C24A C62U, the yeast fitness amounted to 0.724.

For the variant C29G C49A C60A, the yeast fitness was 0.572.

On to C24U C30A A65G, for which the yeast fitness is at most 0.5.

For the variant C46G A70U, the yeast fitness came out at 0.976.

For A43C G48A, the yeast fitness amounted to 1.06.

As to A21C C27U A57U C62G C66U, the yeast fitness is at most 0.5.

Turning to C4U A15G C27U G41A, the yeast fitness is at most 0.5.

Turning to G56C C66U, the yeast fitness was 0.699.

Regarding A14U C30U A42G, the yeast fitness is at most 0.5.

In the case of A14C A20U C27G U59C C61A, the yeast fitness was at most 0.5.

Turning to U28A A45C C46G G67A, the yeast fitness was determined as 0.532.

On to C4U G41C C55G, for which the yeast fitness stood at 0.539.

For the variant C11A U19A C29A U32A U54C C55G C60G A65G, the yeast fitness was at most 0.5.

As for C24G C29U, the yeast fitness was 0.521.

For C4U G9A C29U, the yeast fitness came out at 0.567.

For U16A C22A G56A, the yeast fitness is 0.696.

C27G C31U A37G G58C: the yeast fitness was at most 0.5.

In the case of U32A A42U C61G C62U, the yeast fitness came out at 0.661.

For C5G G17C C49U C61A, the yeast fitness is at most 0.5.

For C22U G23C, the yeast fitness was found to be 0.722.

As to U16C C22A U53C C66G A69U, the yeast fitness is at most 0.5.

Take U32C G38C G41C A65G: the yeast fitness is at most 0.5.

A20C C46A C61U C66U: the yeast fitness is at most 0.5.

On to C31U C66U, for which the yeast fitness was 1.03.

Turning to G6C A37G G44C A57U G68C, the yeast fitness is at most 0.5.

For U7A G9C G17C G50A, the yeast fitness is at most 0.5.

Consider A14G C22U C34U G51C G58A, for which the yeast fitness is at most 0.5.

With U2G A42U U64C, the yeast fitness is at most 0.5.

A40G G50A C61G: the yeast fitness was found to be 0.584.

On to U16C C24U C33U C55A, for which the yeast fitness is at most 0.5.

Regarding A40C G48A, the yeast fitness was 1.02.

For G12A C27U, the yeast fitness came out at 0.942.

As to C29G G56A C61U, the yeast fitness is at most 0.5.

In the case of U2G C30G G39C, the yeast fitness is 0.551.

Take U2G A15G G17A G52C C66A: the yeast fitness was at most 0.5.

As to C30U A69U A70C, the yeast fitness was determined as 0.737.

Consider C5G U35A G63C, for which the yeast fitness is at most 0.5.

U2G A15C C24U C55U A65G: the yeast fitness was at most 0.5.

Regarding A15C A45U C66A, the yeast fitness was at most 0.5.

With C5G G25C C29G A65U, the yeast fitness is at most 0.5.

In the case of G23C G50A C61U, the yeast fitness is at most 0.5.

As for C34A U59C, the yeast fitness came to 0.728.

With G9A U28C A40C G48A, the yeast fitness was at most 0.5.

As for A15U C27A, the yeast fitness amounted to 0.593.

On to U7A U19A C27A C30U G41C A43U C49A, for which the yeast fitness was at most 0.5.

Consider A21C C27U C34U G50C G52C C61U, for which the yeast fitness was at most 0.5.

As for G9C G39C C61U, the yeast fitness is 0.544.

For A14C A15U U47G, the yeast fitness was at most 0.5.

Turning to C5G U8C G10C G52A, the yeast fitness was at most 0.5.

With A15U A45U A69C, the yeast fitness was 0.647.

On to A15C C31A, for which the yeast fitness was 0.561.

Consider A14G C31U, for which the yeast fitness came out at 0.932.

As for U19C A65C, the yeast fitness was found to be 0.888.

As to G51A A69U A70G, the yeast fitness was determined as 0.543.

U3C U13A A45C G48A U64C: the yeast fitness was 0.57.

For the variant C4A C30G A40C C55A G58C A65U A70U, the yeast fitness was at most 0.5.

As to U28G C34U A45U, the yeast fitness turned out to be 0.52.

With U2C G23A C46U, the yeast fitness was determined as 0.528.

Consider C24G A37C, for which the yeast fitness came to 0.563.

As to U19A C27A G52C, the yeast fitness was at most 0.5.

In the case of C4G C60A, the yeast fitness stood at 0.642.

For U7A U8G C30G A70U, the yeast fitness was determined as 0.518.

On to C11G G17A C30G C61G, for which the yeast fitness is at most 0.5.

As for U7A G10A A20C C29A G63A A70C, the yeast fitness is at most 0.5.

A14C U19A A20C G51A U59C: the yeast fitness came out at 0.645.

Regarding U28C U47C G58A, the yeast fitness came to 1.07.

Turning to C22G C29A G58A C61G A70U, the yeast fitness was at most 0.5.

In the case of C24A G58C C62U, the yeast fitness was at most 0.5.

On to C11G A15U C55U, for which the yeast fitness was at most 0.5.

A21G C31G A45G: the yeast fitness amounted to 0.938.

As for G18A C49A G63A, the yeast fitness is at most 0.5.

Consider A14U C49U U54C, for which the yeast fitness is at most 0.5.

Regarding U32A G58C G63C, the yeast fitness was at most 0.5.

With C29U G48A, the yeast fitness turned out to be 0.986.

As to G10A U16A C31A G51A A70U, the yeast fitness was at most 0.5.

For A21G C27U G38C G68C, the yeast fitness was at most 0.5.

Turning to C5G C29A G48A A65U, the yeast fitness is at most 0.5.

For C24U C62G U64G, the yeast fitness was at most 0.5.

As to U16C C49U, the yeast fitness worked out at 0.867.

Take U7C G25C: the yeast fitness was found to be 0.822.

As for U8A U26A C29A C62U, the yeast fitness stood at 0.537.

U8C U32G U47C C55G: the yeast fitness was at most 0.5.

In the case of C4A C33U A36C A40G, the yeast fitness is at most 0.5.

For the variant G6A U28A C31G U35A U47A U54A, the yeast fitness was at most 0.5.

On to C30A A45U, for which the yeast fitness came to 0.997.

As to G6U C27G, the yeast fitness came out at 0.545.

In the case of U2A C4A U13C A42G C61U, the yeast fitness is at most 0.5.

Turning to U16A A45C A69C, the yeast fitness was 0.662.

Regarding C27A C31G A65U, the yeast fitness worked out at 0.679.

With C27G C31A C46A G56C, the yeast fitness was at most 0.5.

With C22U G25A G41A C46A A69C, the yeast fitness was found to be 0.599.

C24U A57C G68U: the yeast fitness was at most 0.5.

A20U C27G C34U U35C A36C: the yeast fitness came to 0.921.

On to A21C U28A U32C G68A, for which the yeast fitness is at most 0.5.

As to C22U G51C A65U, the yeast fitness was at most 0.5.

For A15G C33U A65U, the yeast fitness amounted to 0.543.

Turning to A65C A69G A70U, the yeast fitness worked out at 0.519.

With A43U C46U, the yeast fitness is 0.952.

Take U2G C11G G12A A20U C30G C49G U53G: the yeast fitness was at most 0.5.

As to G48A C66A, the yeast fitness came to 0.929.
